Source: publication PMC5773287 (ACS nano, 2017)
Numbered stars: 1 amine (or outer) side, 2 acyl side, 3 side chain; on linkers, the order of the positions; unused ones are H or OH. Peptide text beside a SMILES is read from it. * marks the point of attachment. X1 = Nc1nc2[nH]cc(CCc3ccc(C(=O)*)cc3)c2c(=O)[nH]1; γGlu = O=C(O)[C@H](CCC(=O)[*:2])N[*:1]

What was measured:
[1] = Cytotoxicity assay against the mouse glioma cell line GL261
[2] = type: physicochemical; conditions: for hydrogel formation: 30 mM in 1× DPBS solution, overnight ageing, vial inversion; for self-assembled morphology (cryo-TEM): 1× DPBS, aged over 24 h at room temperature, PemFE 4 mM, C12FE 10 mM
Summary of the method: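 Self-assembled nanostructures imaged by cryo-TEM after aging over 24 h at room temperature. For gelation, lyophilized test peptide powder was dissolved in 1× DPBS at a final 30 mM and sonicated 2 min to aid dissolution. Samples were aged overnight, and gel formation was recorded by photographing inverted vials.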

[3] = tested on: GL261 mouse glioma cell line; experiment: Cytotoxicity assay against the mouse glioma cell line GL261

| Compound | IC50 [1] [µM] | hydrogel formation [2] | self-assembled morphology (cryo-TEM) [2] | IC50 ([3]; Mus musculus, GL261, read-out: IC50 (cytotoxicity)) [µM] | cell toxicity ([3]; GL261 cells, concentrations up to 100 μM) |
| --- | --- | --- | --- | --- | --- |
| Nc1nc2[nH]cc(CCc3ccc(C(=O)N[C@@H](CCC(=O)N[C@@H](Cc4ccccc4)C(=O)N[C@@H](Cc4ccccc4)C(=O)N[C@@H](CCC(=O)O)C(=O)N[C@@H](CCC(=O)O)C(=O)O)C(=O)O)cc3)c2c(=O)[nH]1 [PemFE] ({X1-γGlu}-FFEE-OH) | 2.29 | formation of self-supporting hydrogels | filamentous nanostructures |  |  |
| Nc1nc2[nH]cc(CCc3ccc(C(=O)N[C@@H](CCC(=O)O)C(=O)O)cc3)c2c(=O)[nH]1 [Pem, Pemetrexed, reference compound] |  |  |  | 0.13 |  |
| FFEE [C12FE] |  | formation of self-supporting hydrogels | filamentous nanostructures |  | did not show any significant cell toxicity |
